Test [1] deals with B16-F10. The test can be described thus: Antiproliferative activity against mouse B16F10 cells at 10 uM after 48 hrs by Cyto Tracker red dye based flow cytometry. It counts as functional, cell-based. The method in brief: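 B16-F10 cells (Iscove's medium, 10% heat-inactivated FBS, 37 °C, 5% CO2) exposed to compound or DMSO for 48 h, stained with CytoTrack Red 628/643 and analysed by flow cytometry. Proliferation index (average number of cells that an initial cell became) expressed as fold change over DMSO control; n = 3; one-way ANOVA with Tukey post-test.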
On the technique in general: Flow cytometry measures light scatter and fluorescence of single cells or particles in a stream.

For test [2], the target named is T1, Monoglyceride lipase (Mus musculus, UniProt O35678).
T1 sequence (O35678 whole entry): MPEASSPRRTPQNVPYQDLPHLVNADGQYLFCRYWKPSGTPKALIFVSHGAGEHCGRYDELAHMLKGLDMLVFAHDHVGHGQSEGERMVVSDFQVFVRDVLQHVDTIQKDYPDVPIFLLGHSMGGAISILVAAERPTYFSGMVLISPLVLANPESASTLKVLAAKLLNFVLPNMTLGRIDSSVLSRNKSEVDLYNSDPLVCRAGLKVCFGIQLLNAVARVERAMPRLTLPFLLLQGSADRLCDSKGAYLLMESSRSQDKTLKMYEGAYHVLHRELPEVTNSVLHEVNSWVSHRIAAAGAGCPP
The test can be described thus: Inhibition of MAGL in mouse B16-F10 cells using 7-HRA as substrate preincubated for 60 mins followed by substrate addition measured every 2.5 mins for 2 hrs by fluorescence assay. It counts as cell-based.

The test system of test [3] is MCF7. In words: Induction of apoptosis in human MCF7 cells at 10 nM after 48 hrs by Annexin V-FITC/propidium iodide staining based flow cytometry. The format is functional, cell-based.
Test [4] concerns the target T2, Monoglyceride lipase (Homo sapiens) (UniProt Q99685).
T2 sequence (whole entry): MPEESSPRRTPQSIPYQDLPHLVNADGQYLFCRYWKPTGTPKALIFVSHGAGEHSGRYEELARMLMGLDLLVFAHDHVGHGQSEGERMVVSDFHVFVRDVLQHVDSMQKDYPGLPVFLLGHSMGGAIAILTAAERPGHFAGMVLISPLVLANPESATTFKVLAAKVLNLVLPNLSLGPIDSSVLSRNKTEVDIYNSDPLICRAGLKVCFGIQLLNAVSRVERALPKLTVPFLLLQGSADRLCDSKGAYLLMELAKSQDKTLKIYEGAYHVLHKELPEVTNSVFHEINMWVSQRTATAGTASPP
In words: Inhibition of recombinant human MAGL assessed as residual activity at 10 uM using 7-HRA as substrate preincubated for 60 mins followed by substrate addition by fluorescence assay relative to control. The method in brief: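 Recombinant human MAGL (C-terminal His-tagged, E. coli), 25 ng/well, in 50 mM Tris-HCl pH 7.4, 1 mM EDTA, 10% DMSO final. Preincubated with inhibitor or DMSO 60 min at room temperature, then 5 μM 7-HRA (final) added. Resorufin fluorescence (ex 571/em 588 nm) converted via calibration curve. Rates from linear regression, no-enzyme background subtracted, normalised to no-inhibitor control. IC50 taken at 30 min by variable-slope sigmoid fit.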

Test [5] deals with T3, Fatty-acid amide hydrolase 1 (Homo sapiens) (UniProt O00519).
T3 sequence (whole entry): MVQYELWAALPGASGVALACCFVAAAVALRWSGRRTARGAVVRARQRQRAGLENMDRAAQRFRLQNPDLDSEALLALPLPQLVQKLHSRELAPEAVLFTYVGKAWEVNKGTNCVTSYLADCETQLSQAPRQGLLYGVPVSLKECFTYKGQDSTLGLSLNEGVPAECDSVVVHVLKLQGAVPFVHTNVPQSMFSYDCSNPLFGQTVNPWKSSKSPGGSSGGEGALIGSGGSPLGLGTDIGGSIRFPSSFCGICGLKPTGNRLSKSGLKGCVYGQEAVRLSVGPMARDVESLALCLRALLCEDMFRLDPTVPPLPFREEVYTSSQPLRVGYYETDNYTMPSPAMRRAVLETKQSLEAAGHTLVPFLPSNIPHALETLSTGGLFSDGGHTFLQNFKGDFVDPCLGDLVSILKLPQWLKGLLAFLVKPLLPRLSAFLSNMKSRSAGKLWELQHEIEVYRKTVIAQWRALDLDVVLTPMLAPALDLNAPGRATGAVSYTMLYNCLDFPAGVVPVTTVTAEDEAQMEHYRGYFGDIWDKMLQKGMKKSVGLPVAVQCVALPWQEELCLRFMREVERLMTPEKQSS
In words: Inhibition of human FAAH at 10 uM using AAMCA as substrate preincubated for 1 hr followed by substrate addition measured after 30 mins by fluorescence assay relative to control. The method in brief: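 Recombinant human FAAH (C-terminal His-tagged, Sf21), 1 U/well, in 50 mM Tris-HCl, 1 mM EDTA, pH 9, preincubated 1 h at room temperature with 10 μM compound (final). AAMCA added to 20 μM final; fluorescence (ex 360/em 460 nm) read every 3 min for 30 min. Rate by linear regression, no-enzyme background subtracted, normalised to no-inhibitor control.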

Test [6] addresses T2, Monoglyceride lipase (Homo sapiens). In words: Inhibition of MAGL in human MCF7 cells at 10 uM using 7-HRA as substrate preincubated for 6 hrs followed by substrate addition by fluorescence assay. It counts as cell-based. The method in brief: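 MCF7 cells cultured 6 h with 10 μM compound or DMSO, then lysed; MAGL activity measured on total cell lysate using the 7-HRA fluorogenic assay.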

The subject of test [7] is B16-F10. The test can be described thus: Induction of apoptosis in mouse B16F10 cells assessed as late apoptotic cells at 10 uM after 48 hrs by Annexin V-FITC/propidium iodide staining based flow cytometry (reference value: 7.39%). The format is functional.
Test [8] addresses T4, Monoglyceride lipase (Mus musculus) (UniProt O35678).
T4 sequence (whole entry): T1 sequence (O35678 whole entry)
The test can be described thus: Inhibition of MAGL in mouse B16-F10 intact cells at 10 uM using 7-HRA as substrate preincubated for 6 hrs followed by substrate addition by fluorescence assay. It counts as cell-based. The method in brief:
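Intact B16-F10 cells cultured 6 h with compound or DMSO, homogenised 30 min at 4 °C in lysis buffer and spun 1,500 × g 5 min. 1 μg lysate assayed with 10 μM 7-HRA (ex 571/em 588 nm); 5-min values reported; mean ± SEM, n = 3.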

For test [9], the system named is B16-F10. In words: Induction of apoptosis in mouse B16F10 cells assessed as necrotic cells at 10 uM after 48 hrs by Annexin V-FITC/propidium iodide staining based flow cytometry (reference value: 2.62%). The format is functional.
Test [10] relates to B16-F10. In words: Induction of apoptosis in mouse B16F10 cells assessed as live cells at 10 uM after 48 hrs by Annexin V-FITC/propidium iodide staining based flow cytometry (reference value: 88.04%). It counts as functional.
The subject of test [11] is B16-F10. The test can be described thus: Induction of apoptosis in mouse B16F10 cells assessed as early apoptotic cells at 10 uM after 48 hrs by Annexin V-FITC/propidium iodide staining based flow cytometry (reference value: 1.75%). The format is functional.
For test [12], the target named is T5, Monoglyceride lipase (Homo sapiens, UniProt Q99685).
T5 sequence (Q99685 whole entry): T2 sequence (whole entry)
The test can be described thus: Inhibition of recombinant human MAGL using 7-HRA as substrate preincubated for 60 mins followed by substrate addition by fluorescence assay.

Test [13] concerns MCF7. In words: Induction of apoptosis in human MCF7 cells at 20 uM after 48 hrs by Annexin V-FITC/propidium iodide staining based flow cytometry. The format is functional, cell-based. The method in brief:
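MCF7 cells grown in 50% DMEM high glucose / 50% Ham's F-12 with 10% heat-inactivated FBS at 37 °C, 5% CO2, then exposed 48 h to compound or DMSO vehicle. Cells stained with annexin V plus 5 µg/ml PI in HEPES/NaCl/CaCl2 binding buffer. Flow cytometry on 10,000 cells per sample. Apoptotic = AnnV+/PI− plus AnnV+/PI+. n=3, mean ± S.E.M.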

Test [14] addresses T1, Monoglyceride lipase. In words: […] of MAGL in mouse B16-F10 cells using 7-HRA as substrate preincubated for 60 mins followed by substrate addition measured every 2.5 mins for 2 hrs by fluorescence assay. It counts as cell-based.
Test [15] deals with MCF7. The test can be described thus: Induction of apoptosis in human MCF7 cells at 10 uM after 48 hrs by Annexin V-FITC/propidium iodide staining based flow cytometry. It counts as functional, cell-based. The method in brief: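 HEK293T (DMEM with 10% FBS) or MCF7 (DMEM/Ham's F-12 1:1, 10% FBS) cells treated 48 h with 10 μM compound or DMSO. Staining with Alexa Fluor 488 annexin V plus 5 μg/ml PI in HEPES/NaCl/CaCl2 binding buffer; 10,000 cells per sample read by flow cytometry; n = 3, mean ± S.E.M.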

SMILES strings stand for the structures. The source made the active and inactive calls. No cut-off for these calls is given here.

As for `O=C(Nc1cccc(-c2ccc(F)cc2)c1)OCc1ccccc1`, in the test with B16-F10 [1], the outcome was inactive. The IC50 (usually the point on the concentration scale where inhibition reaches its midpoint) at Monoglyceride lipase [2] (read-out: IC50) stood at 15.6 µM.
On to `O=C(Nc1cccc(-c2ccc(C(F)(F)F)cc2)c1)OCC1CCCCC1`, for which the outcome in the test with B16-F10 [1] was inactive. The IC50 on Monoglyceride lipase [2] (read-out: IC50) stood at 17.4 µM.
`COc1ccc(-c2ccc(-c3cn(C(=O)N4CCCCC4c4ccccc4)nn3)cc2)cc1` (configuration not stated): in the test on MCF7 [3], the outcome was inactive.
For the compound `O=C(Nc1cccc(-c2ccc(C(F)(F)F)cc2)c1)OCc1ccccc1`, the Activity stood at 82% in test [4]; 22.65% in the test on B16-F10 [7]; 2.96% in the test with B16-F10 [9]; 64.51% in the test on B16-F10 [10]; 9.89% with B16-F10 [11]. Further, in [5], the inhibition – broadly, the share of the control response that was lost under treatment – turned out to be 15%. In the test with B16-F10 [1], the outcome was Active. In addition, the inhibition result in test [6] and in test [8] was “Active” each time. In addition, the half-maximal inhibitory concentration (IC50) on Monoglyceride lipase [2] (read-out: IC50) was 9.41 µM; on Monoglyceride lipase [12] (read-out: IC50) it was 4.5 µM.
As for `O=C(Nc1cccc(-c2ccccc2)c1)OCCc1ccccc1`, the outcome in the test on B16-F10 [1] was inactive. For the same compound, on Monoglyceride lipase [2] (read-out: IC50), the concentration for half-maximal inhibition (IC50) is 17.1 µM.
For the compound `O=C(Nc1cccc(-c2ccccc2)c1)OC1CCCCC1`, the Activity in test [4] is 66%; with B16-F10 [7] it was 13.54%; in the test on B16-F10 [9], 5.48%; with B16-F10 [10], 79.55%; in the test on B16-F10 [11], 1.43%. Moreover, the outcome in the test on B16-F10 [1] was inactive. In addition, the IC50 was determined as 19.8 µM at Monoglyceride lipase [2] (read-out: IC50) and 9.1 µM on Monoglyceride lipase [12] (read-out: IC50).
With `O=C(Nc1cccc(-c2ccccc2)c1)OCc1ccco1`, the IC50 entry at Monoglyceride lipase [2] (b16-f10) and at Monoglyceride lipase [12] was “Nd(Insoluble)” throughout.
For `O=C(Oc1ccc([N+](=O)[O-])cc1)N1CCC(C(O)(c2ccc3c(c2)OCO3)c2ccc3c(c2)OCO3)CC1`, the outcome in the test with MCF7 [13] was Active.
On to `O=C(Nc1cccc(-c2ccccc2)c1)OCc1ccccc1`, for which the result with B16-F10 [1] was inactive. The IC50 stood at 16.5 µM on Monoglyceride lipase [2] (read-out: IC50) and 11.1 µM at Monoglyceride lipase [12] (read-out: IC50).
In the case of `O=C(Nc1cccc(-c2ccccc2)c1)Nc1cccc(-c2ccccc2)c1`, the response at Monoglyceride lipase [14] was half-maximal at 5.76 µM (EC50).
Consider `CCCCCCCC/C=C\CCCCCCCC(=O)NCC`, for which the result with MCF7 [15] was inactive. For the same compound, in test [5], the inhibition worked out at 99%.
For the compound `O=C(Nc1cccc(-c2ccc(F)cc2)c1)OCC1CCCCC1`, the result in the test with B16-F10 [1] was inactive. Further, the IC50 on Monoglyceride lipase [2] (read-out: IC50) was determined as 26.7 µM.

For the origin of these results see ChEMBL document CHEMBL4219238, “Design, synthesis, molecular modelling and in vitro cytotoxicity analysis of novel carbamate derivatives as inhibitors of Monoacylglycerol lipase” (Bioorg Med Chem, 2018).
